Bioassay records from PubChem.
LMPTP inh – LMPTP phosphatase inhibitors, primary screen, biochemical, fluorescence intensity, uHTS; Low molecular weight phosphotyrosine protein phosphatase (Homo sapiens), P24666; recombinant LMPTP-A, OMFP fluorogenic substrate; actives 0.22% (n = 360,000); inhibition, % at 20 µM;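 active = compounds that cut the enzyme signal by at least half of the control window in the single-dose screen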;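 note: plate controls were DMSO wells with enzyme plus substrate for no effect and substrate without enzyme for full effect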
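Test system – LMPTP-A phosphatase enzyme · Quantity – 0.625 nM LMPTP-A final · Reagent – OMFP substrate, 400 µM final · Dosing – one test concentration per compound, 20 µM, with 3% DMSO overall · Timing – 50 min enzyme reaction at room temperature, protected from light · Detection – fluorescence intensity · Controls – substrate-only low control, DMSO enzyme-plus-substrate high control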
Rpn11 inh – Rpn11 (PSMD14) deubiquitinase inhibitors, primary screen, biochemical, fluorescence polarization, uHTS; inhibition, % at 20 µM; human 26S proteasome, Ub4-pepOG fluorescence polarization; 20S core pre-blocked with epoxomicin; actives 0.59% (n = 360,000); 26S proteasome non-ATPase regulatory subunit 14 (Homo sapiens), O00487;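 active = inhibition at 20 µM, scaled to each plate's controls, above about 33%, limit read from the data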
DNMT1 block – human DNMT1 methyltransferase inhibitors, primary screen, biochemical, molecular beacon, fluorescence, HinP1I cleavage, uHTS | DNA (cytosine-5)-methyltransferase 1 (Homo sapiens), P26358 | actives 0.83% (n = 360,000) | inhibition (reported as % activation of signal), % at 10 µM; in the data active = inhibition above about 50%
Target sequence (P26358 504-1616 limits assumed): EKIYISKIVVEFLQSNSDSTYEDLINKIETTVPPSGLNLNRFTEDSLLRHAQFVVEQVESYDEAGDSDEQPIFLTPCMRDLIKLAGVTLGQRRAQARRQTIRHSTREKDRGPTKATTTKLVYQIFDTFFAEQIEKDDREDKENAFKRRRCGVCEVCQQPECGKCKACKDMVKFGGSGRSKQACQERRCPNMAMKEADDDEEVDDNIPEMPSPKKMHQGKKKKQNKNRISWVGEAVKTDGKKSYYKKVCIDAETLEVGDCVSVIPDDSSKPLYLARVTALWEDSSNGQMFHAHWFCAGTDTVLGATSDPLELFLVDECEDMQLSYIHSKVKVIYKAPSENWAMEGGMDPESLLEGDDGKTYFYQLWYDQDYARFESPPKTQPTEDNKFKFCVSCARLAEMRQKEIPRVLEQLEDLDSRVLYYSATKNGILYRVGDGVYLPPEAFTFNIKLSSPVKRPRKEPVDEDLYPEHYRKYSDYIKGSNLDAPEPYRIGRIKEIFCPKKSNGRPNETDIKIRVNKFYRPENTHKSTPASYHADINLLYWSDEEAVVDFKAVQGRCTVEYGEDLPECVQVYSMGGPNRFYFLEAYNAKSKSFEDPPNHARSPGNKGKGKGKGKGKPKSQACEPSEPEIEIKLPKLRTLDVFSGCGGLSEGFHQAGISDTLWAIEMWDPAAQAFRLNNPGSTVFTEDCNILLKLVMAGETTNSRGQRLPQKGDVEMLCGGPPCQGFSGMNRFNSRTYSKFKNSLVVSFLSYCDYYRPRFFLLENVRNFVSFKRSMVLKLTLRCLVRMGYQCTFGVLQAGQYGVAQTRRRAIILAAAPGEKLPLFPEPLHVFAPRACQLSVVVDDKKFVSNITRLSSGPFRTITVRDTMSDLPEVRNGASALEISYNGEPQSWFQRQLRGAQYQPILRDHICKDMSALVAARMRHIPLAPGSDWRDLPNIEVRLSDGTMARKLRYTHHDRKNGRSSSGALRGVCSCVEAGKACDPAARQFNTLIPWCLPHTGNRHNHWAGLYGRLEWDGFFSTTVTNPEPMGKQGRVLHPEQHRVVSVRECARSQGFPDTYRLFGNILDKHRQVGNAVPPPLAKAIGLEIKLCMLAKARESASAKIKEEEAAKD
Scp1 inh – Scp-1 phosphatase inhibitors, primary screen, biochemical, colorimetric, uHTS; Carboxy-terminal domain RNA polymerase II polypeptide A small phosphatase 1 (Homo …; Recombinant Scp1, phosphopeptide, malachite green phosphate absorbance; inhibition, % at 20 µM; actives 0.88% (n = 340,000);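 active = inhibition above about 50% at 20 µM, limit read from the data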;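 note: plate controls were DMSO wells with enzyme for no effect and wells lacking enzyme for full effect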
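System: SCP-1 catalytic domain; Reagent: Phospho 17-mer peptide substrate; Doses: one concentration, 20 µM, with 1.0% DMSO; Incubation: 45 min room-temperature reaction, 5 min colour, 30 min stabiliser; Signal: Phosphate-binding colour reagent, absorbance read at 630 nm.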
STEP inh – STEP phosphatase inhibitors, primary screen, biochemical, fluorescence intensity, uHTS | recombinant STEP, OMFP fluorogenic substrate | inhibition, % at 20 µM | actives 0.25% (n = 360,000) | AID 588621, 2011;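 active = inhibition at 20 µM, scaled per plate between control wells, above about 37%, limit read from the data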;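 note: 0% = DMSO with enzyme and substrate and 100% = substrate only without enzyme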
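Also added – OMFP at 25 µM · Test system – STEP tyrosine phosphatase · Technique – FITC-channel fluorescence of OMFP product · Schedule – 20 min at room temperature, dark · Evaluation – control-normalized % inhibition with plate pattern correction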
Scp-1 conf – Scp-1 phosphatase inhibitors, retest, confirmation, biochemical, colorimetric, single concentration | shares compounds with Scp1 inh | recombinant SCP-1 catalytic domain, phosphate release, malachite green absorbance | inhibition, % at 20 µM | actives 61% (n = 2,500);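 note: plate controls were DMSO with enzyme for no effect and buffer wells lacking enzyme for full effect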
MG interference – colorimetric readout interference by compounds, confirmation, artefact control for Scp-1 inhibitor project, biochemical, single concentration. shares compounds with Scp1 inh. apparent inhibition (interference), % at 20 µM. AID 540313, 2011. Colorimetric interference counterscreen, malachite green absorbance 630 nm. 2,500 tested, under 10 active;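 note: compounds added after enzyme reaction finished so only phosphate colour detection is probed; plate controls were DMSO wells with completed Scp-1 reaction for no effect and substrate wells lacking enzyme for full effect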
Scp-1 Tm shift – Scp-1 binding by thermal shift, confirmation, orthogonal assay for Scp-1 inhibitor project, biophysical, differential scanning fluorimetry | shares compounds with Scp1 inh | Recombinant SCP1, Sypro Orange thermal shift Tm | thermal shift relative to vanadate control, % at 40 µM | actives 25% (n = 1,500);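 active = substances whose mean melting-temperature shift, as a percentage of the reference inhibitor's shift, reaches about 5.3%, limit read from the data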;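 note: 0% = Tm of DMSO wells and 100% = Tm with sodium orthovanadate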
Beacon interf DR – spectral interference with molecular beacon fluorescence, dose response, artefact control for DNMT1 inhibitor project, biochemical, fluorescent molecular beacon; shares compounds with DNMT1 block; spectral interference counter-screen; IC50, µM; 200 tested, under 10 active; call rule not given here
DNMT1 confirm – DNMT1 methyltransferase inhibitor retest, confirmation, biochemical, molecular beacon, fluorescence, single concentration; inhibition, % at 10 µM; DNMT1 molecular beacon HinP1I cleavage; actives 8% (n = 2,300); shares compounds with DNMT1 block;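 active = average inhibition of at least 30% in the single-concentration confirmation test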
Beacon interf – shows spectral interference in the DNMT1 beacon assay. activation (fluorescence interference), % at 10 µM. AID 602387. actives 1% (n = 2,300). DNMT1 molecular beacon spectral interference counterscreen, fluorescence 485/520. shares compounds with DNMT1 block;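 active = activation of at least 30% at 10 µM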;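 note: DNMT1 catalytic domain with a HinP1I cleavage step and a FAM/dabcyl DNA beacon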
Starred values were filed as active, the others as inactive; x = not tested or not shown. Most compounds without a hit are left out; they make up all but 2% or so of the library.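 Rule for the calls, unless noted: active = inhibition of at least 30% at 20 µM; inactive = the rest.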

SMILES | LMPTP inh | Rpn11 inh | DNMT1 block | Scp1 inh | STEP inh | Scp-1 conf | MG interference | Scp-1 Tm shift | DNMT1 confirm | Beacon interf | others
C=C(C)C(=O)Nc1cccc(C2=NOC3(C2)C[C@@H](C(N)=O)N(C(=O)/C(C)=C/C)C3)c1 (stereo partly specified) | -2.1 | -5.7 | 109.7* | 99.4* | 8.5 | 68.5* | -7.9 | -6.9 | 101.5* | -1.7 | Beacon interf DR=>99
O=C(O)c1cccc(-n2cccc2/C=N/O)c1 | 4.6 | -2.0 | 105.4* | 76.6* | 10.9 | 64.8* | -7.9 | -13.2 | 3.3 | 0.6
Cc1ccc(NC(=O)CN2C(=O)N/C(=C/c3cc(C)n(-c4cccc(C(=O)O)c4)c3C)C2=O)cc1 | 7.4 | -4.8 | 83.8* | 59.1* | 18.2 | 66.4* | -10.1 | 6.9* | 9.6 | -1.4
CCN(CC(=O)Nc1c(F)cccc1F)C(=O)Cc1csc(-c2ccccc2)n1 | -1.1 | -1.0 | 0.6 | 1.4 | 0.9 | x | x | x | x | x
COc1ccc([C@H]2C[C@H](n3cc(COC(=O)c4ccccc4)nn3)[C@@H](O)CN2CC2CCCCC2)cc1 | 1.1 | 0.0 | -2.6 | x | 0.1 | x | x | x | x | x
COc1ccc(CCC(=O)OCc2csc(CC(=O)Nc3ccccc3C)n2)cc1 | -0.5 | 7.5 | -6.3 | -7.1 | -0.5 | x | x | x | x | x
Nc1c(N2CCOCC2)cc(Cl)c2nonc12 | -0.5 | 0.9 | 3.1 | -0.1 | 15.3 | x | x | x | x | x
Cc1ccc([N+](=O)[O-])cc1NC(=O)Cc1ccc(F)cc1 | -1.1 | 5.9 | 0.8 | -0.7 | -1.4 | x | x | x | x | x
Cc1ccoc1C(=O)NCc1occc1C(=O)O | -0.8 | -4.5 | 57.4* | 50.1* | 13.8 | 34.5* | -18.1 | -4.1 | -0.7 | -0.5
CCOC(=O)/C=C1/SCC(=O)N1CC(=O)c1ccc[nH]1 | 5.2 | 4.5 | 0.6 | -6.7 | 1.2 | x | x | x | x | x
O=C1NC(C2CC3C=CC2C3)Nc2ccccc21 (stereo unspecified) | -0.1 | -0.6 | -0.3 | x | 0.7 | x | x | x | x | x
CN(C)c1ccc(C=C2C=C(c3ccccc3)OC2=O)cc1 | 5.8 | 11.9 | -2.5 | x | 7.6 | x | x | x | x | x
Oc1csc(Cc2nc(-c3ccc(-c4ccccc4)cc3)cs2)n1 | 0.8 | 11.1 | 10.2 | 0.6 | 3.1 | x | x | x | x | x
O=C(CCc1nc2sc3c(c2c(=O)[nH]1)CCCC3)N1CCN(c2ccccc2)CC1 | 3.0 | 15.3 | 18.4 | 9.6 | 3.3 | x | x | x | x | x
COCCn1c(SCC(=O)Nc2ccc3c(c2)OCCO3)nc2ccccc2c1=O | 0.2 | -10.5 | 1.9 | x | -1.7 | x | x | x | x | x
COCc1cc(C)n(CC(=O)N/N=C/c2ccc(-c3ccc(Cl)c(C(=O)O)c3)o2)c(=O)c1C#N | -1.2 | -8.3 | 57.6* | 66.3* | 2.9 | 63.2* | -12.9 | 4.7 | 4.8 | -2.0
C=CCn1c(SCC(=O)NCCCC)nc2scc(-c3ccco3)c2c1=O | 15.6 | -9.3 | 99.6* | 73.1* | 2.7 | 68.8* | -16.2 | -3.2 | 1.9 | 0.9
Cc1ccc(S(=O)(=O)N2CCN(C(=O)COC(=O)c3ccc(Cl)nc3)CC2)c(C)c1 | 0.1 | 2.7 | -11.7 | -6.5 | 0.5 | x | x | x | x | x
CC(C)(CS(=O)(=O)[O-])NC(=O)CC[N+](C)(C)CCO | -1.8 | -3.2 | 116.3* | 60.0* | 51.7* | 43.1* | -12.6 | -10.7 | 85.9* | 5.7 | Beacon interf DR=>99
Cc1ccc(C)c(S(=O)(=O)Nc2ccc3oc(C)c(C(=O)O)c3c2)c1 | 23.3 | -6.0 | 82.6* | 70.5* | 63.9* | 64.5* | -13.4 | 12.4* | 15.7 | -1.0
CCCc1nc2sc3ccccc3c(=O)c2c(=O)n1Cc1ccco1 | 21.7 | -23.0 | 75.6* | 68.1* | 11.1 | 54.1* | -3.8 | -9.9 | 0.7 | -0.8
Cc1ccc(NC(=O)CN2C(=O)N/C(=C\c3cccn3-c3cccc(C(=O)O)c3)C2=O)cc1 | 14.7 | 17.7 | 91.2* | 66.8* | 12.4 | 54.7* | -19.9 | 6.2* | 59.7* | 0.3 | Beacon interf DR=>99
CCCCOc1ccc(C(=O)NCC(=O)NCC2CCCO2)cc1 (stereo unspecified) | -0.4 | -5.0 | 0.3 | -1.8 | 2.9 | x | x | x | x | x
Cc1c(C(=O)O)cccc1-c1ccc(/C=N/n2cnnc2)o1 | 0.5 | -20.7 | 58.5* | 67.5* | 27.0 | 37.5* | -14.7 | -18.0 | 7.1 | -0.3
Cc1ccc(OCc2nnc(SCC(=O)N3C(C)CCCC3C)o2)cc1 (stereo unspecified) | 0.2 | 4.4 | 3.1 | -2.0 | -1.3 | x | x | x | x | x
CC(C)Cn1c(N)c(C(=O)COC(=O)c2cccn2C)c(=O)n(C)c1=O | -0.6 | -9.8 | -1.6 | 0.5 | -0.6 | x | x | x | x | x
O=C1Nc2ccc(S(=O)(=O)NCc3ccccn3)c3cccc1c23 | 13.0 | -4.3 | 53.6* | 86.1* | 16.4 | 61.0* | -6.0 | -8.3 | 1.5 | 4.2
Cc1cc(/C=N/NC(=O)c2cccc(N(C)C)c2)c(C)n1-c1cc(C(=O)O)cc(C(=O)O)c1 | -0.6 | -3.3 | 80.8* | 66.1* | 16.7 | 53.2* | -14.5 | 7.5* | 9.4 | 2.8
CN(C)C(=O)CCc1ccc2c3c([nH]c2c1)[C@]1(CCc2ccccc2)[C@@H](C(=O)N2CCCCC2)C[C@H](CC(=O)NC(C)(C)C)C(=O)N1CC3 | -0.5 | -3.4 | -1.8 | 12.3 | 1.8 | x | x | x | x | x
